Structures are written as SMILES. Values after ≈ are worked out from the molar mass of the structure shown. Active and inactive are the calls of the source. The rule behind the calls is not given here. Where only a bound is given, the exact number is not on record here.

Data set [1] in a line: Stability in mouse plasma assessed as parent compound remaining at 1 uM measured after 2 hrs by LC-MS/MS analysis. The note with it: read-out: Stability. It counts as ADME, cell-free. In a few lines: (§1)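 Compound at 1 µM initial concentration incubated 2 h at 37 °C in plasma. Quenched with 10 volumes of methanol containing internal standard, then centrifuged. Supernatant diluted with an equal volume of water and analysed by LC-MS/MS. Read-out is % parent remaining. Mean of three separate assays run in triplicate.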

Data set [2] deals with Epidermal growth factor receptor (Homo sapiens, UniProt P00533). Put plainly: Inhibition of recombinant human GST-tagged EGFR cytoplasmic domain (668 to 1210 residues) expressed in baculovirus expression system using Z'-lyte-labelled tyr-4 peptide as substrate measured after 1 hr by FRET assay. In a few lines:
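Z'-LYTE kinase assay. Compounds tested as 3-fold serial dilutions in aqueous solution containing 4% DMSO. Fluorescence read at 400 nm excitation and 445/520 nm emission. IC50 is the mean of ≥3 assays in triplicate.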

Data set [3] deals with Mus musculus. Put plainly: Antiarthritic activity in complete freund's adjuvant-induced DBA/1 mouse arthritis model assessed as reduction in paw volume at 10 mg/kg, po qd administered starting from 29 day post-CFA challenge and measured on day 29, 33, 36, 40 and 43 by caliper method. In kind it is functional, organism-based. In a few lines: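 Male DBA/1 mice (18-20 g, 4-6 weeks) immunized intradermally at the tail base with bovine type II collagen in CFA on day 0, then challenged with collagen II in IFA on day 20. Randomized on day 29 and dosed orally once daily (n=6 per group) with vehicle as control. Paw thickness measured by caliper on days 29, 33, 36, 40 and 43. Mean ± SEM; Dunnett's test vs vehicle.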

The target in data set [4] is T1, Tyrosine-protein kinase Tec (Homo sapiens, UniProt P42680).
T1 sequence (P42680 whole entry): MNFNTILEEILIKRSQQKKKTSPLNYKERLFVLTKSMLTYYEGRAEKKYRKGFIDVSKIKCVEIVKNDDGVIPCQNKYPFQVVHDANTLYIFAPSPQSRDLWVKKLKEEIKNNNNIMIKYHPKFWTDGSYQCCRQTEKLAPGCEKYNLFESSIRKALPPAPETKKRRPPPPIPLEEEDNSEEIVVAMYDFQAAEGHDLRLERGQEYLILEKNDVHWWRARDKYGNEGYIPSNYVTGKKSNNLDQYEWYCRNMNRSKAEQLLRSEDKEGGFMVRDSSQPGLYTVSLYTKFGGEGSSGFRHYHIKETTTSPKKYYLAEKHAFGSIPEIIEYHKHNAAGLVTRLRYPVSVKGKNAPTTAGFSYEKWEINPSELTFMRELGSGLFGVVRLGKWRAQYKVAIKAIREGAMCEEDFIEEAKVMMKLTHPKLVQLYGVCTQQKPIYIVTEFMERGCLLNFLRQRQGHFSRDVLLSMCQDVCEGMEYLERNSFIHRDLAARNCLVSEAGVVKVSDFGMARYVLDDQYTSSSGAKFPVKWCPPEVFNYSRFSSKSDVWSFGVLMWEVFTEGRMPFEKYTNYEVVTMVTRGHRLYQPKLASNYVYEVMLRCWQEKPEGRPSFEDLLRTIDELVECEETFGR
In words: Inhibition of recombinant human N-terminal GST-fused TEC catalytic domain (359 to 631 residues) expressed in baculovirus expression system using biotin-labelled STK/TK as substrate measured after 1 hr by HTRF assay. In a few lines:
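HTRF KinEase format: TEC kinase and substrate mixed with serial compound concentrations at rt, then ATP added to start. Stopped after 1 h with EDTA detection solution containing europium anti-phosphotyrosine antibody and streptavidin-XL665. Read after a further 1 h at rt. Mean of ≥3 assays in triplicate.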

Data set [5] is filed under the species Homo sapiens. Put plainly: Selectivity ratio of IC50 for recombinant human ITK (352 to 617 residues) to IC50 for inhibition of FAM-labeled peptide binding to full-length human N-terminal GST-tagged BTK (2 to 659 residues) expressed in baculovirus infected Sf21 insect cells. In a few lines:
(§2)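 Ratio of kinase IC50 to BTK IC50. BTK measured by off-chip mobility shift: compound preincubated 10 min with BTK in 50 mM HEPES pH 7.5, 0.01% Brij-35, then FAM-labelled peptide and ATP added, 28 °C. Stopped with EDTA buffer; percent conversion fitted for IC50. Each panel kinase assayed in triplicate.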

Data set [6] in a line: Stability in human plasma assessed as parent compound remaining at 1 uM measured after 2 hrs by LC-MS/MS analysis. It counts as ADME, cell-free. The note with it: read-out: Stability. In outline:
as §1

Data set [7] is filed under the species Homo sapiens. In words: Selectivity ratio of IC50 for human full-length recombinant YES to IC50 for inhibition of FAM-labeled peptide binding to full-length human N-terminal GST-tagged BTK (2 to 659 residues) expressed in baculovirus infected Sf21 insect cells. In a few lines:
as §2

A short description of data set [8]: Toxicity in complete freund's adjuvant-induced DBA/1 mouse arthritis model assessed as change in body weight at 10 mg/kg, po qd administered starting from 29 day post-CFA challenge and measured on day 29, 33, 36, 40 and 43. The note with it: in vivo, 696 h. It counts as organism-based. In a few lines:
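CIA in male DBA/1 mice: intradermal bovine type II collagen in CFA on day 0, collagen II in IFA boost on day 20. Randomized on day 29 and given oral doses once daily (n=6 per group) alongside vehicle and naive groups. Body weights recorded over the study days.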

For data set [9], the species on record is Homo sapiens. Put plainly: Selectivity ratio of IC50 for recombinant human N-terminal GST-fused TEC catalytic domain (359 to 631 residues) expressed in baculovirus expression system to IC50 for inhibition of FAM-labeled peptide binding to full-length human N-terminal GST-tagged BTK (2 to 659 residues) expressed in baculovirus infected Sf21 insect cells. In outline: as §2

Data set [10] is filed under the species Homo sapiens. Put plainly: Selectivity ratio of IC50 for human full-length recombinant FYN to IC50 for inhibition of FAM-labeled peptide binding to full-length human N-terminal GST-tagged BTK (2 to 659 residues) expressed in baculovirus infected Sf21 insect cells. In outline:
as §2

Data set [11] is described as follows: Kinetic aqueous solubility of the compound in pH 7.4 phosphate buffered saline incubated for 24 hrs under shaking condition by HPLC analysis. In kind it is physicochemical. The following applies: read-out: Kinetic_solubility. In outline:
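Dry powder shaken 24 h at 25 °C in 0.1 M phosphate buffer, pH 7.4, then filtered through a 0.45 µm membrane. Concentration determined by HPLC against a standard of the compound in DMSO. Mean of three separate assays in triplicate.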

Chain of Epidermal growth factor receptor (P00533 whole entry, the tested form may be a part): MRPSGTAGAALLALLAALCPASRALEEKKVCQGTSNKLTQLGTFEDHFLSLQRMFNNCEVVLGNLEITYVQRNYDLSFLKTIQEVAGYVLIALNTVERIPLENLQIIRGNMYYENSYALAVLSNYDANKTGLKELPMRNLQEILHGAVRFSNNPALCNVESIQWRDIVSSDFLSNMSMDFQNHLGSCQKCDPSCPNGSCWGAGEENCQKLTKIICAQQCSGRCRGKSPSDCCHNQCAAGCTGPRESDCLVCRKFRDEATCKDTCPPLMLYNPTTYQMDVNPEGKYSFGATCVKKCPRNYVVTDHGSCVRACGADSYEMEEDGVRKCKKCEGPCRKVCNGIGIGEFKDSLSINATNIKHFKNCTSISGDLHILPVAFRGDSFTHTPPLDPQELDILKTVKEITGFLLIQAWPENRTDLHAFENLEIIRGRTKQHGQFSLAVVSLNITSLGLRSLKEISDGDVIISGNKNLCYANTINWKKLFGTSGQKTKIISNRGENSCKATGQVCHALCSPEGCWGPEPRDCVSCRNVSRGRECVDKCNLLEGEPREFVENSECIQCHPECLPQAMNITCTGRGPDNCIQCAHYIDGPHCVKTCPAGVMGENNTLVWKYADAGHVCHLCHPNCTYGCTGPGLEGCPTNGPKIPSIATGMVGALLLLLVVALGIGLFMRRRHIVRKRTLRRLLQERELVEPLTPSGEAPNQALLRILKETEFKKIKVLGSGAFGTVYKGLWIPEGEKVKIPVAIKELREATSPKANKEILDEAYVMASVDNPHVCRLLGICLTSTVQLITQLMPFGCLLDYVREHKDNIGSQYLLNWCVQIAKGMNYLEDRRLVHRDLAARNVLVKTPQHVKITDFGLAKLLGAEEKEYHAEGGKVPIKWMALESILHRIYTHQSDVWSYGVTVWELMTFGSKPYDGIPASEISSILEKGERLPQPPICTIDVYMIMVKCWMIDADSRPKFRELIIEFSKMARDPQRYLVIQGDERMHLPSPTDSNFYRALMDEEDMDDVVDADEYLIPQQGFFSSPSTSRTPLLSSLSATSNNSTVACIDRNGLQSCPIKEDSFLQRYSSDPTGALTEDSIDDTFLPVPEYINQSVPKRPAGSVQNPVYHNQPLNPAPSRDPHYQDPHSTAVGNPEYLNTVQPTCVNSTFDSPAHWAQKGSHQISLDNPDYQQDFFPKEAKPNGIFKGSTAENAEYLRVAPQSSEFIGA

Broadly, the IC50 is the concentration at which inhibition is half-maximal. Consider `COc1cc2cn[nH]c2cc1-c1ccc(F)c2c(N)c(C(N)=O)cnc12`, for which the values for the remaining at 2 h, 1 µM in data set [1] and in data set [6] were 98% and 93%, respectively. Also, the half-maximal inhibitory concentration (IC50) in data set [2] is over 2000 nM; in [4], 227 nM. Also, the result in [3] was Active. Moreover, the Ratio IC50 in [5] is 58; in data set [7], over 1000; in data set [9], 43; in data set [10] it was 31. In addition, the Activity result in data set [8] is listed as “Non-Toxic”. The solubility kinetic at 24 h in data set [11] came out at 7.3 µg/mL (≈ 20.8 µM).
